Data set [1] deals with Histone-lysine N-methyltransferase, H3 lysine-36 specific (Homo sapiens) (UniProt Q96L73). The data set can be described thus: Inhibition of human NSD1 using chicken nucleosome and 3H-SAM as substrate at 10 uM incubated for 1 hrs by TopCount scintillation proximity assay relative to control. The method in brief: (§1)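 Human methyltransferase panel, radiometric assays. Each compound tested at a single 10 μM concentration in triplicate. Enzymes inhibited by more than 50% were taken on to concentration–response.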
(In general: SPA uses beads or plates that emit light when radiolabelled molecules are held near them.)

The target in data set [2] is N-lysine methyltransferase SMYD2 (Homo sapiens) (UniProt Q9NRG4). The data set can be described thus: Inhibition of human SMYD2 using biotin-tagged p53 and 3H-SAM as substrate at 10 uM incubated for 1 hrs by TopCount scintillation proximity assay relative to control. The method in brief:
(§2)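 Selectivity panel against human SAM-dependent methyltransferases, radiometric format. Single test concentration of 10 μM, triplicate, read as percent inhibition.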

In data set [3] the target is Histone-lysine N-methyltransferase KMT5C (Homo sapiens) (UniProt Q86Y97). The data set can be described thus: Inhibition of human SUV420H2 using Biotin-tagged H4K20me1 and 3H-SAM as substrate at 10 uM incubated for 1 hrs by TopCount scintillation proximity assay relative to control. The method in brief: as §2
Data set [4] is described as follows: Aggregation property of the compound in KPi buffer at pH 7.0 assessed as formation of colloid-like particles by dynamic light scattering analysis. Type of data set: physicochemical. The method in brief: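 Compounds diluted as 8-point half-log series in filtered 50 mM KPi, pH 7.0, with 1% v/v DMSO final. Particles detected by dynamic light scattering, triplicate at each concentration. CAC taken as the intersection of separate nonlinear fits to aggregating (>10^6 scattering intensity) and non-aggregating data.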

Data set [5] is filed under the species Homo sapiens. Kind of data set: Inhibition of MDH (unknown origin) using oxaloacetic acid as substrate preincubated with compound for 5 mins followed by substrate addition and measured after 1.5 min in the presence of NADH by absorbance based plate reader analysis. Particulars: time 6.5 min. The method in brief:
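MDH assay at room temperature in 50 mM KPi, pH 7.0, with 1% v/v DMSO final. Compound preincubated 5 min with 2 nM enzyme. Reaction started with 200 μM NADH plus 200 μM oxaloacetic acid, and absorbance followed at 340 nm for 1 min 30 s. Initial rate divided by the DMSO control rate. Single top concentration in triplicate; eight-point half-log curves in triplicate where inhibition exceeded 40%.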

For data set [6], the target named is Histone-lysine N-methyltransferase NSD2 (Homo sapiens) (UniProt O96028). The data set can be described thus: Inhibition of human NSD2 using chicken nucleosome and 3H-SAM as substrate at 10 uM incubated for 1 hrs by TopCount scintillation proximity assay relative to control. Put shortly: as §1
Data set [7] has as its target Protein arginine N-methyltransferase 1 (Homo sapiens, UniProt Q99873). The data set can be described thus: Inhibition of human PRMT1 using biotin-tagged Histone H4 and 3H-SAM as substrate at 10 uM incubated for 1 hrs by TopCount scintillation proximity assay relative to control. Put shortly: as §1
Data set [8] concerns the target Protein arginine N-methyltransferase 8 (Homo sapiens) (UniProt Q9NR22). The data set can be described thus: Inhibition of human PRMT8 using biotin-tagged Histone H4 and 3H-SAM as substrate at 10 uM incubated for 1 hrs by TopCount scintillation proximity assay relative to control. The method in brief:
as §1

Data set [9] addresses Replicase polyprotein 1ab (Severe acute respiratory syndrome coronavirus 2) (UniProt P0DTD1). The data set can be described thus: Non-covalent inhibition of N-terminal 6His/SUMO-tagged SARS-CoV-2 NSP14 expressed in Escherichia coli Rosetta 2 (DE3) PlysS cells using 5'GpppACCCCCCCCC-Biotin 3' and 3H-SAM as substrates incubated for 30 mins by TopCount scintillation proximity assay. Put shortly:
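Radiometric N7-MTase assay tracking [3H]-methyl transfer from SAM onto the cap of […] RNA, run with 0.01% v/v Triton X-100. Concentration–response in triplicate to give IC50.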

The target in data set [10] is Histone-lysine N-methyltransferase 2A (Homo sapiens, UniProt Q03164). The data set can be described thus: Inhibition of human MLL1 using biotin-tagged Histone H3 and 3H-SAM as substrate at 10 uM incubated for 1 hrs by TopCount scintillation proximity assay relative to control. The method in brief: as §1
Data set [11] addresses Histone-lysine N-methyltransferase, H3 lysine-79 specific (Homo sapiens, UniProt Q8TEK3). Kind of data set: Inhibition of human DOT1L using chicken nucleosome and 3H-SAM as substrate at 10 uM incubated for 1 hrs by TopCount scintillation proximity assay relative to control. Put shortly:
as §1

The target in data set [12] is Histone-lysine N-methyltransferase EHMT1 (Homo sapiens) (UniProt Q9H9B1). The data set can be described thus: Inhibition of human GLP using biotin-tagged Histone H3 and 3H-SAM as substrate at 10 uM incubated for 1 hrs by TopCount scintillation proximity assay relative to control. The method in brief: as §1
Data set [13] concerns the target Histone-lysine N-methyltransferase SETDB1 (Homo sapiens) (UniProt Q15047). Kind of data set: Inhibition of human SETDB1 using biotin-tagged Histone H3 and 3H-SAM as substrate at 10 uM incubated for 1 hrs by TopCount scintillation proximity assay relative to control. Put shortly: as §2
For data set [14], the target named is Replicase polyprotein 1ab (Severe acute respiratory syndrome coronavirus 2) (UniProt P0DTD1). Kind of data set: Competitive inhibition of N-terminal 6His/SUMO-tagged SARS-CoV-2 NSP14 expressed in Escherichia coli Rosetta 2 (DE3) PlysS cells using 5'GpppACCCCCCCCC-Biotin 3' and 3H-SAM as substrates at increasing concentration incubated for 30 mins by TopCount scintillation proximity assay. The method in brief:
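Competition pattern read from IC50 shifts. […] Separately, SAM fixed at 1.25 μM (5× Km) with RNA varied up to 0.5 μM (10× Km). A linear rise of IC50 with substrate concentration was taken as competitive inhibition.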

Data set [15] is filed under the species Homo sapiens. The data set can be described thus: Inhibition of human EZH2 using biotin-tagged Histone H3 and 3H-SAM as substrate at 10 uM incubated for 1 hrs by TopCount scintillation proximity assay relative to control. The method in brief:
as §1

For data set [16], the target named is Histone-lysine N-methyltransferase KMT5B (Homo sapiens) (UniProt Q4FZB7). Kind of data set: Inhibition of human SUV420H1 using Biotin-tagged H4K20me1 and 3H-SAM as substrate at 10 uM incubated for 1 hrs by TopCount scintillation proximity assay relative to control. The method in brief:
as §2

The target in data set [17] is Replicase polyprotein 1ab (Severe acute respiratory syndrome coronavirus 2, UniProt P0DTD1). The data set can be described thus: Inhibition of N-terminal 6His/SUMO-tagged SARS-CoV-2 NSP14 expressed in Escherichia coli Rosetta 2 (DE3) PlysS cells using 5'GpppACCCCCCCCC-Biotin 3' and 3H-SAM as substrates incubated for 30 mins by TopCount scintillation proximity assay.

Data set [18] concerns the target Histone-lysine N-methyltransferase SETD7 (Homo sapiens) (UniProt Q8WTS6). The data set can be described thus: Inhibition of human SETD7 using biotin-tagged Histone H3 and 3H-SAM as substrate at 10 uM incubated for 1 hrs by TopCount scintillation proximity assay relative to control. The method in brief: as §2
The target in data set [19] is RNA 5'-monophosphate methyltransferase (Homo sapiens) (UniProt Q7Z5W3). The data set can be described thus: Inhibition of human BCDIN3D using biotin-tagged microRNA-145 and 3H-SAM as substrate at 10 uM incubated for 1 hrs by TopCount scintillation proximity assay relative to control. Put shortly:
as §1

Data set [20] has as its target Histone-lysine N-methyltransferase SMYD3 (Homo sapiens) (UniProt Q9H7B4). The data set can be described thus: Inhibition of human SMYD3 using biotin-tagged MAP3K2 and 3H-SAM as substrate at 10 uM incubated for 1 hrs by TopCount scintillation proximity assay relative to control. Put shortly: as §2

The source made the active and inactive calls. No cut-off for these calls is given here.

Sequence of Histone-lysine N-methyltransferase 2A (Q03164 1-2718 limits assumed): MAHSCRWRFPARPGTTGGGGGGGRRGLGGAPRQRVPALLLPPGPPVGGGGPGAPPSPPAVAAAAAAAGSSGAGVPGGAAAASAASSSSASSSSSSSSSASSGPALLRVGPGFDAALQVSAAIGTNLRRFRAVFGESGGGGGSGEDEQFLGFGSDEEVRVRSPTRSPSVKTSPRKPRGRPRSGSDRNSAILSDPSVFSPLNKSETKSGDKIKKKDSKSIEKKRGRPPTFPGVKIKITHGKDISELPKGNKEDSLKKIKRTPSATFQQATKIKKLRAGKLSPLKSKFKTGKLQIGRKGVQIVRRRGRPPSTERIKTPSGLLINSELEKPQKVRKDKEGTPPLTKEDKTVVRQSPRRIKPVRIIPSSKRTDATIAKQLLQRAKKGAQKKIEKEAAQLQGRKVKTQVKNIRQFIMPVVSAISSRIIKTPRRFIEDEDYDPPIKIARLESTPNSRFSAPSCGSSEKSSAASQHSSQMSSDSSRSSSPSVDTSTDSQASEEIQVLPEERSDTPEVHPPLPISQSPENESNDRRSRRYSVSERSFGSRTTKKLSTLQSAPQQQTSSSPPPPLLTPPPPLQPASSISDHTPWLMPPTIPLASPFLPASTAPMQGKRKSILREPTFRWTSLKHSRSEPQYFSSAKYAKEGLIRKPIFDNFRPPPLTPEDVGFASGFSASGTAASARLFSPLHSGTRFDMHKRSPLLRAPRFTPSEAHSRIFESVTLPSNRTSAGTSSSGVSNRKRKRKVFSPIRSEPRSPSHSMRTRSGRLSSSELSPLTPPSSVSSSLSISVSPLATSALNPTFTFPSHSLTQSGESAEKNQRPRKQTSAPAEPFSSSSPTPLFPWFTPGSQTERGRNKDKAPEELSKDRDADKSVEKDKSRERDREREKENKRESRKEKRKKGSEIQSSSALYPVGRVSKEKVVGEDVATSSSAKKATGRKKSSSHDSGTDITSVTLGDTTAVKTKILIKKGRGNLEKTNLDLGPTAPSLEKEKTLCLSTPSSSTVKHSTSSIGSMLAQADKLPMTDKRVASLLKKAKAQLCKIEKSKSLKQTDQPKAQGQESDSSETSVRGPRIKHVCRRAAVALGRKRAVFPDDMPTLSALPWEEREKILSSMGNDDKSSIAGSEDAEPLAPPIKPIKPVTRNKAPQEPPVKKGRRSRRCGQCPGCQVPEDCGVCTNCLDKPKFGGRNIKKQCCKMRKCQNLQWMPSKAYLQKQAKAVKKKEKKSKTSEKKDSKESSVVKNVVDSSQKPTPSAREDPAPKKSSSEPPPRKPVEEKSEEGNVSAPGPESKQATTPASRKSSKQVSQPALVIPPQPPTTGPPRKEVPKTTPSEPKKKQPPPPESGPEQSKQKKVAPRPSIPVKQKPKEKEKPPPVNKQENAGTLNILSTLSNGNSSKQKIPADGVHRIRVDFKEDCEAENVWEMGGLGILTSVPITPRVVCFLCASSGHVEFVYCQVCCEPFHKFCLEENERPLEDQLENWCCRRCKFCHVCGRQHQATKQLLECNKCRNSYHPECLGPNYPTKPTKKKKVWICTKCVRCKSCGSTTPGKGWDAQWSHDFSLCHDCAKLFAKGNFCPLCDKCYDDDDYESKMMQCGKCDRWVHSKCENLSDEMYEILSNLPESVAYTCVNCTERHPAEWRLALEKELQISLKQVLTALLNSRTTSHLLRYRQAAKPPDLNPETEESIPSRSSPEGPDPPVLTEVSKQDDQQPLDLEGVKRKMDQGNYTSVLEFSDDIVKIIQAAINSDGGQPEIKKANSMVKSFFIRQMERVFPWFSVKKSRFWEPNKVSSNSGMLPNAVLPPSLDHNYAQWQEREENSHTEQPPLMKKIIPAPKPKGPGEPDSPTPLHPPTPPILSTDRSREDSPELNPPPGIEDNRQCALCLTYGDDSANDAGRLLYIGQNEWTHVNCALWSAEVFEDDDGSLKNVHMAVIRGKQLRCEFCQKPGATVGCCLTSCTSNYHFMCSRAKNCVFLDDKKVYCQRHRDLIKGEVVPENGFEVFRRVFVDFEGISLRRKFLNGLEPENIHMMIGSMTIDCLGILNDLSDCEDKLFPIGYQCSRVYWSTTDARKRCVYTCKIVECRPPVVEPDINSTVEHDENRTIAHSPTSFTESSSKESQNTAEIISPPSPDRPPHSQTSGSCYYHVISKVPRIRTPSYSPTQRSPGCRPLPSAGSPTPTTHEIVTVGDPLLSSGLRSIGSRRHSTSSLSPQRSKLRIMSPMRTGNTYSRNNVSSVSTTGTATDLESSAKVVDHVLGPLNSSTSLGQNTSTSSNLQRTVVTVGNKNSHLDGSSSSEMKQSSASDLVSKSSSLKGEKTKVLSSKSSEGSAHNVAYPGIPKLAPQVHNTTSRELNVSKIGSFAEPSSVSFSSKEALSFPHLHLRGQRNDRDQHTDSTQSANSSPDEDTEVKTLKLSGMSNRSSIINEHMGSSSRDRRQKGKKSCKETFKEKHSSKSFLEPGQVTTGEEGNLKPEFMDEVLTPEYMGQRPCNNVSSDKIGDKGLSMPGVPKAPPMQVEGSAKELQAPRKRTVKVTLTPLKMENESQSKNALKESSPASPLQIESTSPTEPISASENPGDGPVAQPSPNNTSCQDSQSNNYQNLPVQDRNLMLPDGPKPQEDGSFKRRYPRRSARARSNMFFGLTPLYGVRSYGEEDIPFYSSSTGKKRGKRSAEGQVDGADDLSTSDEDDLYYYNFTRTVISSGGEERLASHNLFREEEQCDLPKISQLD
Sequence of Histone-lysine N-methyltransferase 2A (Q03164 2719-3969 limits assumed): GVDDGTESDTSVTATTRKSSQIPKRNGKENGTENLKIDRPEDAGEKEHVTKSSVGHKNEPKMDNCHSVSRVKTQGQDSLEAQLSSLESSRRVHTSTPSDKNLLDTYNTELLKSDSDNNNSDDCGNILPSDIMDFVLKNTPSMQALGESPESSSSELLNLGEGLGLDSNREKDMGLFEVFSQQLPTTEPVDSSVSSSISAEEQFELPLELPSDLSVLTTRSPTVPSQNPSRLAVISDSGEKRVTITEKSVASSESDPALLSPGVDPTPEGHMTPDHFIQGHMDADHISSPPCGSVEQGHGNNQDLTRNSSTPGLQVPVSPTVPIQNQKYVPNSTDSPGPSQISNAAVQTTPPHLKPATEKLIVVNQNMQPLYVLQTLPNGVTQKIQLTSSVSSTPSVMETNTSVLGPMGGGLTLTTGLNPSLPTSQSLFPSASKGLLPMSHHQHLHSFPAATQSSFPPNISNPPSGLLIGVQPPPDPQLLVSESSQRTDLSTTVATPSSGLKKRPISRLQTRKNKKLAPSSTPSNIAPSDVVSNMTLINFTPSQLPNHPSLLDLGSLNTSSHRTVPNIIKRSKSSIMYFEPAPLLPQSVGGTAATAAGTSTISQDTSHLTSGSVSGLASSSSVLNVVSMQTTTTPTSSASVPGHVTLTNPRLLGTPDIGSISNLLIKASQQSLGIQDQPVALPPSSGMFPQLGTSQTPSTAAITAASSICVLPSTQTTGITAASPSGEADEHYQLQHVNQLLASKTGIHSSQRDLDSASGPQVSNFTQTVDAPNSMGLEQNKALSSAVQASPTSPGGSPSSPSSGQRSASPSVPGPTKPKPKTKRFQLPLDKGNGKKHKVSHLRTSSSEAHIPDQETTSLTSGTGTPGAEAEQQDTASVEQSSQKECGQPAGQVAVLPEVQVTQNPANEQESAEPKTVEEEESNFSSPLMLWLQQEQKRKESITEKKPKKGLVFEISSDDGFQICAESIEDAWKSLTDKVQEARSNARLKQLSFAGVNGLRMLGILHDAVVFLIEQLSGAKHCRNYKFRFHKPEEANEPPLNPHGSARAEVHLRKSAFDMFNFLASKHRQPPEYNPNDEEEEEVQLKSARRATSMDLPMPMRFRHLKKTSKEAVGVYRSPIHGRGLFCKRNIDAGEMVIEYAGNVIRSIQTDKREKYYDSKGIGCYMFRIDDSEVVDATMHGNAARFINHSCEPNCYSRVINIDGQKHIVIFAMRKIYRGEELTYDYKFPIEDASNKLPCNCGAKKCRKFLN
Sequence of RNA 5'-monophosphate methyltransferase (Homo sapiens) (Q7Z5W3 whole entry): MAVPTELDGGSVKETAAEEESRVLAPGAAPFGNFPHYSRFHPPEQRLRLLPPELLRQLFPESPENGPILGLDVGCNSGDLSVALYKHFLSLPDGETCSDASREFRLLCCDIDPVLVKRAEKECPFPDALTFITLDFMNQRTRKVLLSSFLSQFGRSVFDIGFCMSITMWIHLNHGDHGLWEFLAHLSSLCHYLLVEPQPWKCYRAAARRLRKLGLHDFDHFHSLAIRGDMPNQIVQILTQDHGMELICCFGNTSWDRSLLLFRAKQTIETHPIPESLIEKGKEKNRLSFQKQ
Sequence of Histone-lysine N-methyltransferase SMYD3 (Homo sapiens) (Q9H7B4 whole entry): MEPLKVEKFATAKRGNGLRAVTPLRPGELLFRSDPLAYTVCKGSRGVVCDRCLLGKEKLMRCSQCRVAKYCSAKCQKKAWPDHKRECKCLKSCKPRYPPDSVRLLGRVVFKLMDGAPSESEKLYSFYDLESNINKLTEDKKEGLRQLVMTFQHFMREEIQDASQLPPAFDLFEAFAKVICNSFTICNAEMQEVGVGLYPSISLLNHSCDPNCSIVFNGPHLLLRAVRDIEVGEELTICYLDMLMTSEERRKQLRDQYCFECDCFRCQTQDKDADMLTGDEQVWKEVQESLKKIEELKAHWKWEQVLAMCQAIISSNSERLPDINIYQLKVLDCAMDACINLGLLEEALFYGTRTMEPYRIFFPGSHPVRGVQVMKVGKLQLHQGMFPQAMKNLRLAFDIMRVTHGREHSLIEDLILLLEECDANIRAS
Sequence of Protein arginine N-methyltransferase 1 (Q99873 whole entry, looked up): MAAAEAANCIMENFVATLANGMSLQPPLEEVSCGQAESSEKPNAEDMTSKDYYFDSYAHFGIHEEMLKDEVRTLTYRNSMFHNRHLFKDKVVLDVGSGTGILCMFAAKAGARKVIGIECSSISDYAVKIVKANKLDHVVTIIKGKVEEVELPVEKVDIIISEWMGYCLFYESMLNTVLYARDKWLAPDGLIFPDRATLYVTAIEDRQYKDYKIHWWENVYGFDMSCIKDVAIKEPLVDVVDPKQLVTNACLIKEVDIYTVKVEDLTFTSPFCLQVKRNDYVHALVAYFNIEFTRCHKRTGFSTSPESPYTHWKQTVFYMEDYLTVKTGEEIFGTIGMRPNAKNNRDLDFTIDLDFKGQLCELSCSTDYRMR

Turning to `Cc1c(C(=O)/C=C/c2ccc(O)c([N+](=O)[O-])c2)c(C#N)c2n1CCC2`, the inhibition in [1], in data set [2], in data set [3], in [6], in data set [7] and in data set [8] was less than 50% in each case. Further, the inhibition (in data set [10]; in data set [11]; in data set [12]; in data set [13]; in the data set listed under Homo sapiens [15]; in data set [16]) was less than 50% throughout. Moreover, the inhibition in data set [18], in data set [19] and in data set [20] was less than 50% each time. Further, in data set [4], the Activity result is “Not Active”. In addition, the inhibition entry (in the data set filed under Homo sapiens [5]; in [9]; in data set [14]) was “Active” each time. Further, in [17], half-maximal inhibition (IC50) required 50 µM.

The inhibition is the relative decrease from the control value, in per cent. What is called IC50 is the midpoint of a concentration-inhibition curve.

The values are drawn from ChEMBL document CHEMBL5338825, “Structure-Based Discovery of Inhibitors of the SARS-CoV-2 Nsp14 N7-Methyltransferase” (J Med Chem, 2023).
